# Experimental data as given in ChEMBL document CHEMBL1142896, “The synthesis of amphipathic prodrugs of 1,2-diol drugs with saccharide conjugates by high regioselective enzymatic protocol” (Bioorg Med Chem, 2007).
# Tests used:
# [1] = Distribution coefficient, log D at pH 7.4; format: physicochemical; details: octanol/water
# In short: (§1)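 Shake-flask partitioning between n-octanol and phosphate buffer pH 7.4; phases mixed 15 min, centrifuged at 1 · 10⁴ rpm for 5 min, separated. Each layer diluted tenfold and analysed by HPLC (UV detection 228–232 nm, methanol/water 80:20 eluent). D7.4 calculated from the layer concentrations; triplicate, mean reported.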
# [2] = Partition coefficient, log P of the compound; format: physicochemical; details: octanol/water; in short: as §1
# [3] = Half life of hydrolysis in hydrochloric acid buffer at pH 1.2; format: ADME
# In short: (§2)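 Non-enzymatic chemical hydrolysis at 37 °C in 0.2 M hydrochloric acid buffer pH 1.2 (simulated gastric fluid) or 0.2 M phosphate buffer pH 7.4. 25 mM dioxane stock diluted 1:10 into thermostated buffer. Remaining ester followed by HPLC. Pseudo-first-order k_obsd fitted, and t1/2 derived from it.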
# [4] = Half life of hydrolysis in phosphate buffer at pH 7.4; format: ADME; in short: as §2
Log D [1],LogP [2],half-life [3],half-life [4],Structure (SMILES)
1.44,1.44,,,NC(=O)OCC(O)COc1ccc(Cl)cc1 (stereo unspecified) [CHLORPHENESIN CARBAMATE]
1.09,1.09,8.75 h,19.9 h,Cc1ccccc1OCC(O)CO (stereo unspecified) [MEPHENESIN]
